The source of these data is the RNAGym collection of RNA variant scans (doi:10.1038/s41586-018-0170-7).

The chains are these.
B1: tRNA (parent)
chain: GUUCCGUUGGCGUAAUGGUAACGCGUCUCCCUCCUAAGGAGAAGACUGCGGGUUCGAGUCCCGUACGGAACG

Variants of B1 are the subject of this series. The series is described as follows: yeast fitness, log relative to wild type (ln ratio); higher = fitter; tRNA-Arg(CCU), competitive growth, 37 C, 1 M NaCl. Put shortly:
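BY4742 cells without the chromosomal tRNA-Arg(CCU) gene carried a combinatorial variant library on a HIS3 centromeric plasmid, from two independent transformations. After 4 generations in SC-HIS at 30 °C, pools spent ~6.5 generations (~26.5 h) in SC-HIS 1M NaCl at 37 °C, giving three outputs per input, and 125 bp paired-end Illumina reads counted the variants. Fitness is the natural log of each genotype's generations over the wild type's, with generations taken as OD-scaled log2 output/input frequency weighted by inverse variance across replicates.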
Turning to C66U A70U C71U, the “yeast fitness (ln)” value is -0.135.

As for U2G C27U A69G A70G, the “yeast fitness (ln)” value is -0.217.

Turning to U2C C27U A43C C46U C66A A69G A70G C71U, the “yeast fitness (ln)” value was -0.15.

As to G1A U2C C27U A43C C66U A70G C71U, the “yeast fitness (ln)” value was -0.197.

Take U2G G6A C27U A43C C66U A70G C71U: the “yeast fitness (ln)” value was -0.29.

G1A U2G C27U: the “yeast fitness (ln)” value is -0.0429.

On to G1A U2C C46U A69G A70G, for which the “yeast fitness (ln)” value was -0.029.

For the variant G1A U2G G6A C27U C46U C66U A69G A70G C71U, the “yeast fitness (ln)” value was -0.407.

With G1A U2G G6U A43C C46U, the “yeast fitness (ln)” value was -0.117.

For G1A G6U C46U A70U C71U, the “yeast fitness (ln)” value was -0.185.

Take G1A U2G G6A A43C C46U C66A A70G: the “yeast fitness (ln)” value is -0.26.

As for U2C G6U A43C C46U C66A A69G A70U C71U, the “yeast fitness (ln)” value was -0.396.

Consider U2G G6A C27U A43C A70G C71U, for which the “yeast fitness (ln)” value was -0.221.

In the case of U2C C66U A69G A70U C71U, the “yeast fitness (ln)” value was -0.404.

As to G1A U2C G6U A43C A70G C71U, the “yeast fitness (ln)” value was -0.198.

Regarding G6U C27U C66U A69G A70U, the “yeast fitness (ln)” value was -0.329.

In the case of G1A U2G G6U C27U C46U C66A A70G, the “yeast fitness (ln)” value was -0.148.

Turning to G1A U2C C27U A43C C46U A70U C71U, the “yeast fitness (ln)” value was -0.221.

Turning to G1A U2G C27U A43C C66U A70U C71U, the “yeast fitness (ln)” value was -0.382.

Consider G1A U2G G6A C46U A70U C71U, for which the “yeast fitness (ln)” value was -0.559.

With G1A U2C G6U C66U A69G A70U, the “yeast fitness (ln)” value was -0.244.

Take U2G A43C C46U C66U A69G: the “yeast fitness (ln)” value was -0.199.

As for U2G G6A C27U C46U C66A A70U, the “yeast fitness (ln)” value was -0.134.

With G1A C27U C46U C66A A69G A70U, the “yeast fitness (ln)” value is -0.179.

G1A G6U C27U A70G C71U: the “yeast fitness (ln)” value is -0.352.

Regarding G1A U2G C27U A43C C46U C66A A70G, the “yeast fitness (ln)” value was -0.178.

For G1A U2G C27U A43C C46U C66A A70U, the “yeast fitness (ln)” value is -0.175.

Consider G1A U2G G6U A43C A69G A70U C71U, for which the “yeast fitness (ln)” value was -0.428.

As for U2G C27U A43C C46U C66A A69G C71U, the “yeast fitness (ln)” value is -0.34.

For G1A U2G G6A A43C C46U A69G A70G, the “yeast fitness (ln)” value was -0.292.

Consider U2G C27U C46U A70G, for which the “yeast fitness (ln)” value was -0.0813.

With G1A U2C C27U A43C C46U C66A A70G, the “yeast fitness (ln)” value is -0.102.

Consider U2G G6U C27U C66U A70G C71U, for which the “yeast fitness (ln)” value is -0.312.

As for G1A U2C C66U A70G C71U, the “yeast fitness (ln)” value is 0.00307.

Turning to G1A G6A A70U C71U, the “yeast fitness (ln)” value was -0.153.

Consider G1A U2G C27U A69G A70U, for which the “yeast fitness (ln)” value was -0.188.

In the case of G1A U2C G6A C46U C66U A69G A70G, the “yeast fitness (ln)” value is -0.0859.

On to G6A C27U C66A A69G A70G C71U, for which the “yeast fitness (ln)” value is -0.288.

As for G1A G6U C27U C46U C66U A69G A70G, the “yeast fitness (ln)” value was -0.28.

For G1A U2C A70U C71U, the “yeast fitness (ln)” value was -0.0394.

Take U2C C27U C66A A70U: the “yeast fitness (ln)” value is -0.0861.

U2G G6U C27U A43C C66A A69G A70U: the “yeast fitness (ln)” value is -0.315.

As for U2G G6A A43C A70G C71U, the “yeast fitness (ln)” value was -0.18.

In the case of U2C G6U C46U C66U C71U, the “yeast fitness (ln)” value was -0.112.

For the variant U2C C27U A43C A69G A70G C71U, the “yeast fitness (ln)” value was -0.0704.

Take U2C G6A C27U C66U A70G: the “yeast fitness (ln)” value is -0.0339.

U2G G6A C66A A70G C71U: the “yeast fitness (ln)” value was -0.17.

Take G1A U2C G6U C27U C46U C66U A70G: the “yeast fitness (ln)” value was -0.203.

Take U2C G6U A43C C46U C66U A70G: the “yeast fitness (ln)” value was -0.0851.

Consider U2G A43C C66U A70U C71U, for which the “yeast fitness (ln)” value was -0.351.

Consider G1A G6A C27U A43C C46U C66U A70U C71U, for which the “yeast fitness (ln)” value was -0.413.

For A43C C46U A69G A70U, the “yeast fitness (ln)” value was -0.133.

Consider G1A U2G G6A A43C C46U C71U, for which the “yeast fitness (ln)” value is -0.23.

As to G1A C46U A70G C71U, the “yeast fitness (ln)” value was -0.0168.

Consider U2G G6A C27U C66A A69G A70G C71U, for which the “yeast fitness (ln)” value was -0.249.

Turning to G1A U2G C27U C46U C66A, the “yeast fitness (ln)” value was -0.0584.

For the variant G1A U2G C27U C46U C66U, the “yeast fitness (ln)” value is -0.185.

Consider U2G C27U C46U C66U A69G A70G, for which the “yeast fitness (ln)” value is -0.187.

Take G1A U2C G6U A43C C66A A70G C71U: the “yeast fitness (ln)” value is -0.0204.

Take G1A C46U C66A A69G A70U C71U: the “yeast fitness (ln)” value was -0.331.

For G1A U2C G6A C66U A70U C71U, the “yeast fitness (ln)” value was -0.159.

For the variant U2G G6U C46U C66U A69G C71U, the “yeast fitness (ln)” value was -0.252.

G1A U2C G6U A70U C71U: the “yeast fitness (ln)” value was -0.158.

With G1A G6U C66A A69G A70G C71U, the “yeast fitness (ln)” value was -0.17.

Consider U2C G6U A43C C46U C66A A70G C71U, for which the “yeast fitness (ln)” value came to 0.00139.

Consider G1A G6A C27U A69G A70G, for which the “yeast fitness (ln)” value is -0.342.

As for G1A C46U C66U C71U, the “yeast fitness (ln)” value was -0.0203.

Turning to G1A C27U A43C C66A A69G A70U, the “yeast fitness (ln)” value was -0.391.

Consider U2C G6A C27U A43C C46U A69G A70U, for which the “yeast fitness (ln)” value was -0.122.

Take U2C G6A C27U A43C C46U A69G A70G: the “yeast fitness (ln)” value was -0.0933.

Regarding G1A G6A C27U C46U A69G A70U C71U, the “yeast fitness (ln)” value is -0.36.

As for U2C G6A C46U A70G C71U, the “yeast fitness (ln)” value is -0.0308.

For G1A U2G A43C C46U C66U A69G C71U, the “yeast fitness (ln)” value was -0.404.

Turning to U2G G6A C27U A43C C46U C66U A70U, the “yeast fitness (ln)” value is -0.0122.

Regarding U2G C27U A70G C71U, the “yeast fitness (ln)” value is -0.178.

Regarding G1A G6U C71U, the “yeast fitness (ln)” value was -0.481.

For U2G G6U C27U C46U C66A, the “yeast fitness (ln)” value is -0.144.

For G1A C27U A43C C66U A69G C71U, the “yeast fitness (ln)” value was -0.343.

With U2C G6U C27U A70G C71U, the “yeast fitness (ln)” value is -0.309.

As for U2G G6U A43C C66A A70U C71U, the “yeast fitness (ln)” value was -0.43.

For G1A G6U C27U A43C C46U A69G A70G C71U, the “yeast fitness (ln)” value is -0.414.

In the case of U2C C66A A69G A70U, the “yeast fitness (ln)” value is -0.0958.

As to U2C C66A A69G A70G, the “yeast fitness (ln)” value is -0.0883.
